These results are taken from ChEMBL document CHEMBL1127800, “Asimin, asiminacin, and asiminecin: novel highly cytotoxic asimicin isomers from Asimina triloba” (J Med Chem, 1994).

Values after ≈ are worked out from the molar mass of the structure shown.

Data set [1] can be described thus: Tested for cytotoxicity by using brine shrimp lethality test. The data set is classed as organism-based. As to conditions: artemia, in vivo.
The next data set deals with A549. The data set is described as follows: Tested in vitro for cytotoxicity against A-549 lung cancer cells. It is filed as functional. As to conditions: Homo sapiens, read-out: ED50 (the source's name). Summed up: (§1)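 Seven-day in vitro cytotoxicity assay in human tumour cell lines (A-549 lung carcinoma, MCF-7 breast carcinoma, HT-29 colon carcinoma), run by standard protocols; adriamycin tested alongside.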

The next data set has as its system MCF7. The data set is described as follows: Tested in vitro for cytotoxicity against MCF-7 breast cancer cells. The data set is classed as functional. The note with it: Homo sapiens, read-out: ED50 (the source's name). Summed up:
as §1

Another data set relates to HT-29. Put plainly: Tested in vitro for cytotoxicity against H-29 colon cancer cells. The data set is classed as functional. The note with it: Homo sapiens, read-out: ED50 (the source's name). Summed up:
as §1

Usually LC50 stands for the concentration that kills 50% of the test population. For `CCCCCC[C@H](O)CCC[C@@H](O)[C@H]1CC[C@H]([C@H]2CC[C@H]([C@H](O)CCCCCCCCC[C@@H](C)CCC3=C[C@H](C)OC3=O)O2)O1`, the LC50 in data set [1] is 0.0049 µg/mL (≈ 0.00769 µM).
Turning to `CCCCCCCCCC[C@@H](O)[C@H]1CC[C@H]([C@H]2CC[C@H]([C@H](O)CCCCCCCCCC[C@H](O)CC3=C[C@H](C)OC3=O)O2)O1`, in data set [1], the LC50 came out at 0.0256 µg/mL (≈ 0.0411 µM). In addition, the EC50 is 0.00843 µg/mL (≈ 0.0135 µM) in the data set with A549 and 0.852 µg/mL (≈ 1.37 µM) with MCF7.
In data set [1], `CCCCCCCCCC[C@@H](O)[C@H]1CC[C@H]([C@H]2CC[C@H]([C@H](O)CCCCCCCCC[C@@H](C)CCC3=C[C@H](C)OC3=O)O2)O1` gave an LC50 of 4600 µg/mL (≈ 7410 µM).
On to `CCCCCCCCCC[C@@H](C(C)=O)[C@H]1CC[C@H]([C@H]2CC[C@H]([C@@H](CCCC[C@H](CCCC[C@@H](C)CCC3=C[C@H](C)OC3=O)C(C)=O)C(C)=O)O2)O1`, for which the median lethal concentration (LC50) in data set [1] came out at 0.0057 µg/mL (≈ 0.00797 µM).
In turn, `COc1cccc2c1C(=O)c1c(O)c3c(c(O)c1C2=O)C[C@@](O)(C(=O)CO)C[C@@H]3O[C@H]1C[C@H](N)[C@H](O)[C@H](C)O1` [DOXORUBICIN] displayed a median lethal concentration (LC50) in data set [1] of 0.257 µg/mL (≈ 0.473 µM). Moreover, the EC50 with A549 is 0.000104 µg/mL (≈ 0.000191 µM); in the data set with HT-29, 0.000153 µg/mL (≈ 0.000281 µM); with MCF7 it was 0.0176 µg/mL (≈ 0.0324 µM).
